Results published in ChEMBL document CHEMBL1145571, “Carboxylic acid isosteres improve the activity of ring-fused 2-pyridones that inhibit pilus biogenesis in E. coli” (Bioorg Med Chem Lett, 2008).
pIC50: −log10 of the molar value.

Assays:
Escherichia coli [1] = assay: Inhibition of P pilus biogenesis in Escherichia coli HB101/pPAP5 assessed as agglutination of erythrocytes at 1.8 mM; type: functional
In short: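 E. coli HB101/pPAP5 grown 24 h at 37 °C on TSA containing 1.8 mM compound, 2.5% DMSO and 100 μg/ml ampicillin. Cells scraped off, suspended in PBS pH 7.4 to OD600 = 1.0. 1 ml pelleted at 2000g for 5 min, resuspended in 80 μl PBS, then serially diluted in PBS for hemagglutination read-out.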

[2] = target: Chaperone protein PapD (Escherichia coli) (UniProt P15319); assay: Binding affinity to Escherichia coli PapD relative to control; parameters: concentration or dose not given beside the values
Escherichia coli [3] = assay: Inhibition of pili-dependent biofilm formation of Escherichia coli HB101/pPAP5 at 400 uM; type: functional; parameters: scale not given: the % may be the effect or the level left
Escherichia coli [4] = assay: Inhibition of pili-dependent biofilm formation of Escherichia coli HB101/pPAP5; type: functional, organism-based

Chaperone protein PapD (Escherichia coli), sequence (P15319 whole entry, looked up): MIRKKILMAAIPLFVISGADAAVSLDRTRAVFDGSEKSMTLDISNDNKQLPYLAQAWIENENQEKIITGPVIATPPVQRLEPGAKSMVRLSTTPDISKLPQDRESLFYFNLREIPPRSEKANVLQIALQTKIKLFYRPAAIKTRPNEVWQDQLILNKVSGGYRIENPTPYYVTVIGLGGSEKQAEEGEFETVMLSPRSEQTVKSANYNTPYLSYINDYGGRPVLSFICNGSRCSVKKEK

Row | Compound | Activity [2] [%] | pIC50 (Escherichia coli [4]) | Activity (Escherichia coli [1]) | Activity (Escherichia coli [3]) [%]
1 | O=C(NO)[C@@H]1CSc2c(-c3ccccc3)c(Cc3cccc4ccccc34)cc(=O)n21 | – | – | 128 | –
2 | O=C([O-])[C@@H]1CSc2c(C3CC3)c(Cc3cccc4ccccc34)cc(=O)n21.[Li+] | 71 | – | 8 | 45
3 | O=c1cc(Cc2cccc3ccccc23)c(-c2ccccc2)c2n1[C@H](c1nnn[nH]1)CS2 | – | – | 2 | –
4 | C[C@@H](C(=O)O)n1cc(-c2ccccc2)c(Cc2cccc3ccccc23)cc1=O | – | – | 32 | –
5 | NC(=O)[C@@H]1CSc2c(-c3ccccc3)c(Cc3cccc4ccccc34)cc(=O)n21 | – | – | 64 | –
6 | CS(=O)(=O)NC(=O)[C@@H]1CSc2c(-c3ccccc3)c(Cc3cccc4ccccc34)cc(=O)n21 | – | – | 4 | –
7 | O=c1cc(Cc2cccc3ccccc23)c(C2CC2)c2n1[C@H](c1nnn[nH]1)CS2 | 67 | 4.19 | 4 | –
8 | O=C(NS(=O)(=O)c1ccccc1)[C@@H]1CSc2c(-c3ccccc3)c(Cc3cccc4ccccc34)cc(=O)n21 | – | – | 4 | –

Further lines, with some results ahead:

Row | Activity [2] [%] | pIC50 (Escherichia coli [4]) | Compound | Activity (Escherichia coli [1]) | Activity (Escherichia coli [3]) [%]
9 | 62 | 4.52 | CS(=O)(=O)NC(=O)[C@@H]1CSc2c(C3CC3)c(Cc3cccc4ccccc34)cc(=O)n21 | 2 | –
10 | 52 | – | O=C(NO)[C@@H]1CSc2c(C3CC3)c(Cc3cccc4ccccc34)cc(=O)n21 | 64 | –
11 | 33 | – | C[C@@H](C(=O)[O-])n1cc(C2CC2)c(Cc2cccc3ccccc23)cc1=O.[Li+] | 32 | –
12 | 40 | – | NC(=O)[C@@H]1CSc2c(C3CC3)c(Cc3cccc4ccccc34)cc(=O)n21 | 64 | –
13 | 100 | – | O=C(NS(=O)(=O)c1ccccc1)[C@@H]1CSc2c(C3CC3)c(Cc3cccc4ccccc34)cc(=O)n21 | 4 | –
